Eight compounds from ChEMBL document CHEMBL3525999, “In vivo biliary clearance should be predicted by intrinsic biliary clearance in sandwich-cultured hepatocytes” (Drug Metab Dispos, 2012) can be followed below.

For one series, the system named is Hepatocyte. Briefly: Drug uptake in sandwich cultured Sprague-Dawley rat hepatocytes by LC-MS/MS analysis. It is filed as ADME, cell-based. The procedure, abridged:
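Hepatocytes came from male Sprague-Dawley rats by two-step collagenase perfusion (viability >90%). They were seeded at 5 × 10^5 cells/well on collagen, overlaid with Matrigel 0.25 mg/mL on day 2, and cultured 72 h. Cells were preincubated 10 min at 37°C in HBSS or Ca2+/Mg2+-free HBSS with 1 mmol/L EGTA. Substrate (0.5 or 1 μmol/L) was incubated 15 min. Cells were then rinsed ice-cold, lysed in Triton X-100, and analyzed by LC-MS/MS, normalized to BCA protein. n = 3.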

A short description of series [1]: Unbound fraction in Sprague-Dawley rat plasma at 100 uM by equilibrium dialysis method. On the technique in general: In equilibrium dialysis free small molecules cross a membrane that holds back macromolecules.
Series [2] in a line: In vivo intrinsic biliary clearance in iv dosed Sprague-Dawley rat by LC-MS/MS analysis. It is filed as ADME, organism-based, Bile.
The nature of series [3]: In vivo apparent biliary clearance in iv dosed Sprague-Dawley rat by LC-MS/MS analysis. It is filed as ADME, organism-based, Bile.
Series [4] can be described thus: Drug uptake in iv dosed Sprague-Dawley rat liver after 5 hrs by LC-MS/MS analysis. It is filed as ADME, organism-based. To be noted: read-out: Drug uptake. The gist of the method:
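Rats (9 weeks old) were anesthetized with isoflurane, and the femoral vein and common bile duct were cannulated; animals were held in Bollman cages. Compound (1 mg/mL in saline, or in saline:dimethylacetamide 1:1) was infused IV at 0.2 mL/h to reach steady-state plasma levels. Livers were taken 5 h after infusion start, extracted with acetonitrile containing internal standard, and analyzed by LC-MS/MS. n = 5.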

A short description of series [5]: Total clearance in Eisai hyperbilirubinemic mutant rat at 20 mg/kg, iv administered as single dose by HPLC analysis. It is filed as ADME, organism-based. Details: dose 20 mg/kg, route intravenous. To be noted: in vivo.
A short description of series [6]: Biliary excretion in Eisai hyperbilirubinemic mutant rat at 20 mg/kg, iv administered as single dose by HPLC analysis. It is filed as ADME, organism-based. More on the design: dose 20 mg/kg, route intravenous. To be noted: bile, read-out: Drug excretion.
Series [7] is described as follows: Total clearance in rat. To be noted: in vivo. It is filed as ADME, organism-based.
Series [8] is described as follows: Biliary excretion in rat. It is filed as ADME. To be noted: bile, read-out: Drug excretion.

Broadly, the fraction unbound is the share of the substance not bound to proteins or other matrix. A higher fraction unbound goes with much free substance. By clearance is commonly meant the rate of elimination divided by the concentration. Lower therefore signals inefficient removal.

Each structure is given as a SMILES string.

Compound `CCCCC(=O)N(Cc1ccc(-c2ccccc2-c2nnn[nH]2)cc1)[C@H](C(=O)O)C(C)C` displayed a Drug uptake in the series with Hepatocyte of 17.5 µmol/L. Besides, the fraction unbound at 100 µM in series [1] was 0.003. For the same compound, the CL in [2] was determined as 1.18 mL/min/kg. Also, the “CL(app)” value in series [3] turned out to be 3.5 mL/min/kg. In addition, the concentration at 5 h in [4] came to 17.4 µM.
The like results for `CO[C@@]1(NC(=O)CSCC#N)C(=O)N2C(C(=O)O)=C(CSc3nnnn3C)CS[C@@H]21` [CEFMETAZOLE] were, in that order, 11.4 µmol/L, 0.738, 3.57 mL/min/kg, 6.22 mL/min/kg and 5.1 µM.
`CCN1CCN(C(=O)N[C@@H](C(=O)N[C@@H]2C(=O)N3C(C(=O)O)=C(CSc4nnnn4C)CS[C@H]23)c2ccc(O)cc2)C(=O)C1=O` [CEFOPERAZONE]: the Drug uptake in the series on Hepatocyte was found to be 2.6 µmol/L. For the same compound, the concentration at 5 h in series [4] amounted to 2.5 µM.
Regarding `Cc1cc(O)c(C(=O)N[C@@H](C(=O)N[C@@H]2C(=O)N3C(C(=O)O)=C(CSc4nnnn4C)CS[C@H]23)c2ccc(O)cc2)cn1` [CEFPIRAMIDE], in series [5], the clearance is 8.15 mL/min/kg. The dose excreted in series [6] was 57.8%. Further, the Drug uptake in the series with Hepatocyte was determined as 1 µmol/L. The compound further returned a fraction unbound at 100 µM in series [1] of 0.158. Besides, the CL in [2] stood at 3.357 mL/min/kg. Moreover, the “CL(app)” value in series [3] stood at 4.72 mL/min/kg. The concentration at 5 h in series [4] worked out at 2.6 µM.
Compound `CCCc1nc(C(C)(C)O)c(C(=O)O)n1Cc1ccc(-c2ccccc2-c2nnn[nH]2)cc1` [OLMESARTAN] came in with a Drug uptake in the series on Hepatocyte of 26 µmol/L. The fraction unbound at 100 µM in series [1] was determined as 0.01. In series [2], this compound came in with a CL of 1.11 mL/min/kg. The “CL(app)” value in series [3] amounted to 2.8 mL/min/kg. Besides, in series [4], the concentration at 5 h came to 19.1 µM.
For `CC[C@H](C)C(=O)O[C@H]1C[C@H](O)C=C2C=C[C@H](C)[C@H](CC[C@@H](O)C[C@@H](O)CC(=O)O)[C@H]21` [PRAVASTATIN] the same measures were 1.9 µmol/L, 0.705, 6.723 mL/min/kg, 27.4 mL/min/kg and 1.9 µM.
For `CC(C)c1nc(N(C)S(C)(=O)=O)nc(-c2ccc(F)cc2)c1/C=C/[C@@H](O)C[C@@H](O)CC(=O)O` [ROSUVASTATIN] the same measures were 11.8 µmol/L, 0.035, 2.505 mL/min/kg, 24.17 mL/min/kg and 7.1 µM.
As for `CC[C@@]1(O)C(=O)OCc2c1cc1n(c2=O)Cc2cc3c(CN(C)C)c(O)ccc3nc2-1` [TOPOTECAN], the Drug uptake in the series on Hepatocyte was determined as 3.3 µmol/L. The compound also showed a clearance in series [7] of 40.1 mL/min/kg. Moreover, the dose excreted in [8] was 13.2%. This compound had a fraction unbound at 100 µM in [1] of 0.747. In addition, the CL in [2] is 0.458 mL/min/kg. Moreover, the “CL(app)” value in [3] stood at 5.3 mL/min/kg. In series [4], the concentration at 5 h amounted to 6.9 µM.
